Measurements taken from ChEMBL document CHEMBL4371072, “Structure-Activity Relationship Studies and Plasmodium Life Cycle Profiling Identifies Pan-Active N-Aryl-3-trifluoromethyl Pyrido[1,2- a]benzimidazoles Which Are Efficacious in an in Vivo Mouse Model of Malaria” (J Med Chem, 2019).
Values belong to the molecule of their own block, whether it stands above or below them.

Columns and labels:
[1] = test system: Plasmodium berghei; assay: Antimalarial activity against liver stage form of luciferase transfected Plasmodium berghei sporozoites infected in human HuH7 cells preincubated with host cells for 1 hr followed by plasmodial infection and measured after 48 hrs by bioluminescence method; assay type: functional, organism-based; settings: Huh-7
[2] = Resistance index, ratio of IC50 for chloroquine-resistant asexual blood stage of Plasmodium falciparum K1 infected in human RBC to IC50 for chloroquine-sensitive asexual blood stage of Plasmodium falciparum NF54 infected in human RBC; assay type: functional
[3] = test system: Plasmodium berghei; assay: Antimalarial activity against GFP-fused Plasmodium berghei ANKA infected in NMRI mouse assessed as inhibition of parasitemia at 50 mg/kg, po administered consecutively at 4, 24, 48 and 72 hrs post infection by flow cytometry relative to control; assay type: functional
Outline: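 NMRI mice infected intravenously with P. berghei; oral treatment at 50 mg/kg given 4, 24, 48 and 72 h post-infection (4 x 50 mg/kg). Control mice received vehicle only. Parasitemia of treated animals compared with that of untreated controls. Mice counted as cured if no parasitemia was detected 30 days after treatment.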

[4] = Half life in human liver microsomes at 0.1 uM in presence of NADPH by LC-MS/MS analysis
[5] = Half life in Balb/c mouse liver microsomes at 0.1 uM in presence of NADPH by LC-MS/MS analysis
[6] = test system: Plasmodium berghei; assay: Antimalarial activity against GFP-fused Plasmodium berghei ANKA infected in NMRI mouse assessed as host mean survival time at 50 mg/kg, po administered consecutively at 4, 24, 48 and 72 hrs post infection; assay type: functional
Outline: (§1)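 NMRI mice infected intravenously with P. berghei; oral treatment at 4, 24, 48 and 72 h post-infection (4 x 50 mg/kg), vehicle to controls; reference drug 4 x 30 mg/kg orally on four consecutive days. Parasitemia compared with untreated controls; mean survival days recorded; cure if no parasitemia 30 days after treatment.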

[7] = Selectivity index, ratio of IC50 for CHO cells to IC50 for chloroquine-sensitive asexual blood stage of Plasmodium falciparum NF54 infected in human RBC; assay type: toxicity; settings: Chinese hamster, read-out: Ratio IC50
Outline: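 Selectivity index taken as the ratio of the CHO-cell IC50 to the P. falciparum NF54 IC50.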

[8] = test system: Plasmodium falciparum; assay: Antiplasmodial activity against chloroquine-sensitive final late stage of Plasmodium falciparum NF54-Mal8p1.16-GFP-Luc gametocytes after 24 hrs by BacTiter-Glo assay; assay type: functional, organism-based; settings: NF54, 24 h
Outline: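 Late-stage PfNF54 gametocytes produced in vitro; gametocytocidal IC50 via luciferase reporter and ATP bioluminescence platforms; n=3 independent biological replicates in technical triplicates, ± S.E.M.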

[9] = biological target: T1, hERG (KCNH2) (Homo sapiens, UniProt Q12809); assay: Inhibition of human ERG expressed in CHO cells assessed as reduction in peak channel current at 0.3 uM by IonWork patch-clamp electrophysiology method relative to control; assay type: cell-based; settings: CHO cells expressing human ERG
[10] = test system: CHO; assay: Cytotoxicity against CHO cells after 48 hrs by MTT assay; assay type: cell-based; settings: Cricetulus griseus
[11] = Lipophilicity, log D of the compound; assay type: physicochemical; settings: octanol/water
Outline: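 LogD computed with ChemDraw 16.0.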

[12] = Metabolic stability in human liver microsomes assessed as parent compound remaining at 0.1 uM after 30 mins in presence of NADPH by LC-MS/MS analysis
[13] = test system: Plasmodium falciparum; assay: (§2) Antiplasmodial activity against chloroquine-sensitive asexual blood stage of Plasmodium falciparum NF54 infected in human RBC assessed as reduction in [3H]hypoxanthine incorporation preincubated for 48 hrs followed by [3H]hypoxanthine addition measured after 24 hrs by liquid scintillation counting method; assay type: functional, organism-based
Outline: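 Asexual blood-stage P. falciparum NF54 assay, run as a modified [3H]-hypoxanthine incorporation assay. Values are the mean of n ≥ 2 assays; determinations differing more than 3-fold were excluded. Chloroquine and artesunate served as controls.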

[14] = biological target: Voltage-gated inwardly rectifying potassium channel KCNH2 (Homo sapiens, UniProt Q12809); assay: Inhibition of human ERG expressed in CHO cells assessed as reduction in peak channel current by IonWork patch-clamp electrophysiology method; assay type: cell-based
[15] = test system: Plasmodium falciparum; assay: as §2, with “chloroquine-resistant” for “chloroquine-sensitive”, “K1” for “NF54”; assay type: functional, organism-based
Outline: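 Asexual blood-stage P. falciparum K1 (multidrug resistant) screened by modified [3H]-hypoxanthine incorporation assay; IC50 as mean of n ≥ 2 assays, replicates differing above 3-fold excluded; chloroquine and artesunate controls.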

[16] = biological target: T1, hERG (KCNH2); assay: Inhibition of human ERG expressed in CHO cells assessed as reduction in peak channel current at 10 uM by IonWork patch-clamp electrophysiology method relative to control; assay type: cell-based; settings: CHO cells expressing human ERG
Outline: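 hERG potassium channel profiled by IonWorks patch-clamp electrophysiology, with 10 μM as the highest concentration tested. Values are the mean of 3 results from experiments run as biological and technical triplicates.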

[17] = Solubility of the compound; assay type: physicochemical
[18] = Metabolic stability in Balb/c mouse liver microsomes assessed as parent compound remaining at 0.1 uM after 30 mins in presence of NADPH by LC-MS/MS analysis
[19] = test system: Plasmodium falciparum; assay: Ratio of IC50 for late stage of Plasmodium falciparum NF54-Mal8p1.16-GFP-Luc gametocytes to IC50 for early stage of Plasmodium falciparum NF54-PfS16-GFP-Luc gametocytes; assay type: functional
[20] = test system: Plasmodium falciparum; assay: Ratio of IC50 for early stage of Plasmodium falciparum NF54-PfS16-GFP-Luc gametocytes to IC50 for late stage of Plasmodium falciparum NF54-Mal8p1.16-GFP-Luc gametocytes; assay type: functional
[21] = test system: Plasmodium berghei; assay: Antimalarial activity against GFP-fused Plasmodium berghei ANKA infected in NMRI mouse assessed as host mean survival time at 30 mg/kg, po administered for 4 consecutive days; assay type: functional; outline: as §1
[22] = test system: Hemozoin; assay: Inhibition of beta hematin formation after 5 hrs by NP40 detergent-based assay
[23] = Half life in C57B1/6 mouse at 20 mg/kg, po by LC-MS/MS analysis; assay type: ADME, organism-based; settings: in vivo
Outline: (§3)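 Mouse oral PK: C57B1/6 mice (n=3) dosed orally at 20 mg/kg. Blood concentrations followed over time; values are means of 3 mice.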

[24] = Time at which blood concentration stays above in vitro antiplasmodial Plasmodium falciparum NF54 IC50 in C57B1/6 mouse at 20 mg/kg, po; assay type: ADME, organism-based; settings: in vivo
[25] = Tmax in C57B1/6 mouse at 20 mg/kg, po by LC-MS/MS analysis; assay type: ADME, organism-based; settings: in vivo; outline: as §3
[26] = Half life in C57B1/6 mouse at 2 mg/kg, iv by LC-MS/MS analysis; assay type: ADME, organism-based; settings: in vivo
Outline: (§4)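 Mouse IV PK: C57B1/6 mice (n=2) given 2 mg/kg intravenously as a solution in dimethylacetamide, polyethylene glycol and propylene glycol/ethanol (4:1) at ratio 1:3:6. Blood concentrations followed over time; values are means of 2 mice.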

[27] = Clearance in C57B1/6 mouse at 2 mg/kg, iv by LC-MS/MS analysis; assay type: ADME, organism-based; settings: in vivo; outline: as §4
[28] = Volume of distribution in C57B1/6 mouse at 2 mg/kg, iv by LC-MS/MS analysis; assay type: ADME, organism-based; settings: in vivo; outline: as §4
[29] = Oral bioavailability in C57B1/6 mouse at 20 mg/kg by LC-MS/MS analysis; assay type: ADME, organism-based; settings: in vivo
Outline: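 Oral bioavailability from C57B1/6 mice dosed 20 mg/kg orally (n=3), referenced to a separate intravenous set at 2 mg/kg (n=2) formulated in dimethylacetamide/polyethylene glycol/propylene glycol–ethanol (4:1), ratio 1:3:6.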

[30] = Cmax in C57B1/6 mouse at 20 mg/kg, po by LC-MS/MS analysis; assay type: ADME, organism-based; design: dose 20 mg/kg, route oral; settings: in vivo; outline: as §3
[31] = AUC (0 to infinity) in C57B1/6 mouse at 2 mg/kg, iv by LC-MS/MS analysis; assay type: ADME, organism-based; design: dose 2 mg/kg, route intravenous, time infinity; settings: in vivo; outline: as §4
[32] = AUC (0 to infinity) in C57B1/6 mouse at 20 mg/kg, po by LC-MS/MS analysis; assay type: ADME, organism-based; design: dose 20 mg/kg, time infinity, route oral; settings: in vivo; outline: as §3
[33] = Ratio of Cmax in C57B1/6 mouse at 20 mg/kg, po to IC50 for chloroquine-sensitive asexual blood stage of Plasmodium falciparum NF54 infected in human RBC; assay type: ADME, organism-based; settings: in vivo

T1 sequence (Q12809 whole entry): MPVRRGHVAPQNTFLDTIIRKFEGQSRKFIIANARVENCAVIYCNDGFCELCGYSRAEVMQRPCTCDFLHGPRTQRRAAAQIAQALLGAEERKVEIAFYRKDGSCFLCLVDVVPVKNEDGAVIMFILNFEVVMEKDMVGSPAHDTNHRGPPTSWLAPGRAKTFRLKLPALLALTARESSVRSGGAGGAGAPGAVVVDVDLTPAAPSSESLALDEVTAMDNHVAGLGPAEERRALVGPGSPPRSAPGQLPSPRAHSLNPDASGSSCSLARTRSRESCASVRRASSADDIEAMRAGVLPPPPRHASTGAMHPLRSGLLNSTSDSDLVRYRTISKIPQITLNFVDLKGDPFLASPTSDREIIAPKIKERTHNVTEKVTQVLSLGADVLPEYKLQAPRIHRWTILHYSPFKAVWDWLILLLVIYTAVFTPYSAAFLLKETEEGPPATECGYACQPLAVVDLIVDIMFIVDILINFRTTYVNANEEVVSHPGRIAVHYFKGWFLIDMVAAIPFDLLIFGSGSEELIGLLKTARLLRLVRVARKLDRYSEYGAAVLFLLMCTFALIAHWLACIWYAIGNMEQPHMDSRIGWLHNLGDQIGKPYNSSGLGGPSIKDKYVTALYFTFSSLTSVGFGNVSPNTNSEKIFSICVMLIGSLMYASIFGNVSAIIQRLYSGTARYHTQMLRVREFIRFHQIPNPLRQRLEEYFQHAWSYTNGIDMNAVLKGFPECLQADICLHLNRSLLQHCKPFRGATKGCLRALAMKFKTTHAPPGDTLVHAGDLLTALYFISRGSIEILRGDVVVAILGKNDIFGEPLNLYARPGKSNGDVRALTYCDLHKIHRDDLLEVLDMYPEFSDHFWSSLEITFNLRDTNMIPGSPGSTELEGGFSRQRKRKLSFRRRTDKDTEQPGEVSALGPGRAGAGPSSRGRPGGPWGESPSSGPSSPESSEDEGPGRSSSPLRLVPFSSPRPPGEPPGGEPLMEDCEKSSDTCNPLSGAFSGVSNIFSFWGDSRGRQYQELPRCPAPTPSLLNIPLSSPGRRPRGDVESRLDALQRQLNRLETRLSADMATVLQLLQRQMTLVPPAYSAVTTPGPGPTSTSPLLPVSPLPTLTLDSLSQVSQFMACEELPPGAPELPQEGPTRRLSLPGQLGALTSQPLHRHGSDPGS
Voltage-gated inwardly rectifying potassium channel KCNH2, sequence (Q12809 whole entry): as above

SMILES: N#Cc1c(C(F)(F)F)cc(NCc2ccccc2F)n2c1nc1cc(Cl)c(Cl)cc12
- IC50 [1]: 0.05 µM
- Ratio IC50 [2]: 0.82
- inhibition in vivo at 50 mg/kg [3]: 99.9%
- half-life at 0.1 µM ([4]; liver microsomes): > 2.5 h
- half-life at 0.1 µM ([5]; liver microsomes): 1.98 h
- MST [6]: 14 days
- selectivity ratio [7]: 25
- IC50 [8]: 0.37 µM
- inhibition at 0.3 µM [9]: 5.49%
- IC50 [10]: 4.3 µM
- logD [11]: 4.16
- remaining at 0.5 h, 0.1 µM ([12]; liver microsomes): 97%
- IC50 [13]: 0.17 µM
- IC50 [14]: > 10 µM
- IC50 [15]: 0.14 µM
- inhibition at 10 µM [16]: < 40%
- solubility [17]: < 5 µM
- remaining at 0.5 h, 0.1 µM ([18]; liver microsomes): 84%

SMILES: N#Cc1c(C(F)(F)F)cc(NCc2ccco2)n2c1nc1cc(Cl)c(Cl)cc12
- IC50 [1]: 0.06 µM
- Ratio IC50 [2]: 0.52
- half-life at 0.1 µM ([4]; liver microsomes): > 2.5 h
- half-life at 0.1 µM ([5]; liver microsomes): 0.833 h
- selectivity ratio [7]: 10
- IC50 [8]: 2 µM
- inhibition at 0.3 µM [9]: 6.82%
- IC50 [10]: 4.84 µM
- remaining at 0.5 h, 0.1 µM ([12]; liver microsomes): 100%
- IC50 [13]: 0.44 µM
- IC50 [14]: > 10 µM
- IC50 [15]: 0.23 µM
- inhibition at 10 µM [16]: < 40%
- remaining at 0.5 h, 0.1 µM ([18]; liver microsomes): 66%

SMILES: N#Cc1c(C(F)(F)F)cc(NCc2cccc(F)c2)n2c1nc1cc(Cl)c(Cl)cc12
- IC50 [1]: 0.07 µM
- Ratio IC50 [19]: 0.5
- Ratio IC50 [2]: 0.79
- half-life at 0.1 µM ([4]; microsomes): > 2.5 h
- half-life at 0.1 µM ([5]; microsomes): 1.98 h
- selectivity ratio [7]: 37
- IC50 [8]: 0.27 µM
- inhibition at 0.3 µM [9]: 6.53%
- IC50 [10]: 7.03 µM
- remaining at 0.5 h, 0.1 µM ([12]; microsomes): 100%
- IC50 [13]: 0.19 µM
- IC50 [14]: > 10 µM
- IC50 [15]: 0.15 µM
- Ratio IC50 [20]: 1.2
- inhibition at 10 µM [16]: < 40%
- remaining at 0.5 h, 0.1 µM ([18]; microsomes): 84%

- half-life at 0.1 µM ([4]; microsomes): > 2.5 h
- half-life at 0.1 µM ([5]; microsomes): 0.933 h
- remaining at 0.5 h, 0.1 µM ([12]; microsomes): 91%
- IC50 [13]: 0.4 µM
- remaining at 0.5 h, 0.1 µM ([18]; microsomes): 69%
SMILES: Cc1ccc(CNc2cc(C(F)(F)F)c(C#N)c3nc4cc(Cl)c(Cl)cc4n23)cc1
- Ratio IC50 [19]: 6
- selectivity ratio [7]: 15
- IC50 [8]: 0.6 µM
- IC50 [10]: 6.06 µM
- Ratio IC50 [20]: 0.2

SMILES: CCN(CC)CCCC(C)Nc1ccnc2cc(Cl)ccc12 (centres undefined) [CHLOROQUINE]
- MST [21]: 21 days
- IC50 [22]: 18 µM

SMILES: N#Cc1c(C(F)(F)F)cc(Nc2ccc(OC(F)(F)F)cc2)n2c1nc1ccccc12
- half-life [23]: 7.86 h
- Time [24]: > 20 h
- Tmax [25]: 5 h
- IC50 [1]: 0.11 µM
- half-life [26]: 11.4 h
- Ratio IC50 [2]: 0.88
- clearance [27]: 0.97 mL/min/kg
- inhibition in vivo at 50 mg/kg [3]: 98%
- half-life at 0.1 µM ([4]; liver microsomes): > 2.5 h
- Vd [28]: 0.9 L/kg
- half-life at 0.1 µM ([5]; liver microsomes): > 2.5 h
- MST [6]: 12 days
- selectivity ratio [7]: 103
- IC50 [8]: 3.32 µM
- bioavailability [29]: 2%
- Cmax [30]: 1100 nM
- inhibition at 0.3 µM [9]: 7.51%
- AUC [31]: 79.6 µM·h
- IC50 [10]: 17.6 µM
- logD [11]: 5.34
- remaining at 0.5 h, 0.1 µM ([12]; liver microsomes): > 99%
- AUC [32]: 19.4 µM·h
- IC50 [13]: 0.17 µM
- IC50 [14]: > 10 µM
- IC50 [15]: 0.15 µM
- inhibition at 10 µM [16]: < 40%
- solubility [17]: < 5 µM
- remaining at 0.5 h, 0.1 µM ([18]; liver microsomes): > 99%
- Ratio [33]: 6
